Assay results gathered from unrelated publications.
Compare with care: the assays were run in different laboratories.
Target: Serine/threonine-protein kinase PLK3 (PLK3, Homo sapiens, UniProt Q9H4B4)

SMILES	observed	mode	method	tested at	measurement	result
FC(F)(F)c1ccc2c(c1)nc(-c1cccnc1)n2C1CC1	cell-free assay	–	competition with immobilised ligand	1 µM	remaining binding	100%
Cc1ccc(Nc2nccc(N(C)c3ccc4c(C)n(C)nc4c3)n2)cc1S(N)(=O)=O	enzyme activity	inhibitor	–	0.3 µM	inhibition	-9%
Cc1ccc(NC(=O)c2ccc(C)c(C(F)(F)F)c2)cc1C#Cc1nn(C2CCC(O)CC2)c2ncnc(N)c12 (stereo not shown)	cell-free assay	–	–	10 µM	remaining signal	93%
CNC(=O)c1cc(Oc2ccc(NC(=O)Nc3ccc(Cl)c(C(F)(F)F)c3)cc2)ccn1	enzyme activity	inhibitor	–	10 µM	inhibition	-14%
N#CCCc1ccc2c(c1)-c1[nH]c3ccc([N+](=O)[O-])cc3c1CC(=O)N2	cell-free assay	–	–	0.5 µM	remaining signal	99.7%
Cc1ccc(C(=O)Nc2ccc(CN3CCN(C)CC3)c(C(F)(F)F)c2)cc1C#Cc1cnc2cccnn12	enzyme activity	inhibitor	–	23.5 nM	remaining activity	89%
CC(C)c1ccc(NC(=O)c2cccs2)c(-c2nc3ccccc3[nH]c2=O)c1	enzyme activity	inhibitor	–	1 µM	activity vs control	97%
COc1cc(-c2cc(-c3ccc(N4CCNCC4)cc3)cnc2C)cc(OC)c1OC	enzyme activity	inhibitor	–	1 µM	inhibition	1%
CCCS(=O)(=O)Nc1ccc(F)c(C(=O)c2c[nH]c3ncc(-c4ccc(Cl)cc4)cc23)c1F	enzyme activity	inhibitor	–	1 µM	inhibition	< 10%
O=C(CSc1nc2nccnc2c(=O)n1CCc1ccccc1)Nc1nccs1	enzyme activity	inhibitor	–	10 µM	inhibition	4%
O=C1Nc2ccc(Cl)cc2C1=Cc1cc(Cl)c(O)c(Cl)c1	cell-free assay	–	–	0.5 µM	remaining signal	98.2%
N#CC1(c2ccccn2)CCN(Cc2cc(C(=O)N3CCCC3)c(=O)n3ccccc23)CC1	cell-free assay	–	competition with immobilised ligand	1 µM	remaining binding	100%
COc1cc(Cl)c(C(=O)N[C@@H](CN[C@H]2CC[C@@H](N)CC2)Cc2ccc(C#N)cc2)cc1-c1ccc(CN[C@H](C)c2ccc(C)cc2)o1	enzyme activity	inhibitor	–	1 µM	remaining activity	105%
Cc1cnc(NC2CCOCC2)nc1-n1cnc(C(=O)NC(CN)c2cc(F)cc(Cl)c2)c1 (stereo not shown)	enzyme activity	inhibitor	radiometric	1 µM	remaining activity	88%
CCN(CC)CCNC(=O)c1c(C)[nH]c(/C=C2\C(=O)Nc3ccc(F)cc32)c1C	enzyme activity	inhibitor	–	10 µM	inhibition	-4%
C[C@@]1(Cc2ccc(C#N)cc2)C(=O)N(c2cc(Cl)cc(Cl)c2)c2ncc(C(=O)NC3(c4nc(C5CCC5)no4)CC3)n21	cell-free assay	–	competition with immobilised ligand	1 µM	remaining binding	100%
CCOc1cc(-c2nncn2C)ccc1Nc1ncc2cc(C)nc(NCC(C)(C)C)c2n1	enzyme activity	inhibitor	FRET	1 µM	inhibition	19%
CN([C@@H]1CCc2c(CC(=O)O)c3cc(S(C)(=O)=O)ccc3n2C1)S(=O)(=O)c1ccc(F)cc1	cell-free assay	–	competition with immobilised ligand	1 µM	remaining binding	70%
COc1cc2ncnc(Nc3ccc(Oc4ccccc4)cc3C)c2cc1OC	enzyme activity	inhibitor	–	1 µM	inhibition	-1%
CCOC(=O)c1cc2cc(-c3cc(C(=O)NCc4ccc(C(=O)O)cc4)nn3C)ccc2[nH]1	cell-free assay	–	competition with immobilised ligand	0.1 µM	remaining binding	70%
CCCOc1ccc(OC)c(F)c1C(=O)c1ccc(C(=O)N[C@@H]2CNC[C@H]2NC(=O)c2ccc3[nH]ncc3c2)cc1	enzyme activity	inhibitor	–	10 µM	remaining activity	119%
CN1CCN(c2cnc3c(C4CCN(C(=O)c5ccc(OC(F)(F)F)cc5N)CC4)ncnc3c2)CC1	cell-free assay	–	competition with immobilised ligand	1 µM	remaining binding	100%
O=C(Nc1cnn(-c2csc(C(=O)NC3COC3)c2)c1)Nc1c(F)cccc1Cl	enzyme activity	inhibitor	–	5 µM	remaining activity	96%
O=C(NC[C@@H]1[C@H]2CN(C(=O)OCc3cc(C(F)(F)F)cc(C(F)(F)F)c3)C[C@@H]12)c1ccc2[nH]nnc2c1	cell-free assay	–	competition with immobilised ligand	1 µM	remaining binding	89%
Nc1ncnc2occ(-c3ccc(NC(=O)Nc4cc(C(F)(F)F)ccc4F)cc3)c12	cell-free assay	inhibitor	–	20 µM	remaining signal	0.05%
